Measured values collected from several papers.
Compare with care: the assays were run in different laboratories.
Target: Receptor tyrosine-protein kinase erbB-4 (ERBB4, Homo sapiens, UniProt Q15303)

CNC(=O)c1cc(Oc2ccc(NC(=O)Nc3ccc(Cl)c(C(F)(F)F)c3)cc2)ccn1
inhibition (enzyme activity, inhibitor; 0.3 µM): -7%

C=CC(=O)Nc1cc(Nc2nccc(Nc3cc(Cl)c(F)cc3C(C)(C)O)n2)c(OC)cc1N1CC[C@@H](N(C)C)C1
inhibition (enzyme activity, inhibitor; 1 µM): 88%

CC(C)(C)c1nc2c(s1)c1nc(N)ncc1c1ccc(NS(=O)(=O)c3c(F)cccc3F)c(F)c12
remaining activity (enzyme activity, inhibitor, radiometric; 1 µM): 80%

COc1cc2ncnc(Nc3ccc(F)c(Cl)c3)c2cc1OCCCN1CCOCC1
remaining signal (cell-free assay; 0.5 µM): 24.2%

CC/C(=N\NC(=O)NCc1cccc(O)c1)c1ccc(O)c(C)c1O
inhibition (enzyme activity, inhibitor; 0.1 µM): 9.9%

COc1cc2ncnc(Nc3ccc(Oc4ccccc4)cc3C)c2cc1OC
inhibition (enzyme activity, inhibitor; 1 µM): 98%

FC(F)c1nc2ccccc2n1-c1nc(N2CCOCC2)nc(N2CCOCC2)n1
remaining activity (enzyme activity, inhibitor; 10 µM): 103%

O=C(Nc1nccs1)C(c1cc(F)ccc1O)N1Cc2ccccc2C1=O (stereo not drawn)
inhibition (enzyme activity, inhibitor; 1 µM): 16%

Cc1cc(C)c(-n2ccn3nc(-c4cccnc4)cc23)cc1NC(=O)c1cc(C#N)cc(S(F)(F)(F)(F)F)c1
remaining binding (cell-free assay, competition with immobilised ligand; 0.1 µM): 96.3%

Cc1ccc(NC(=O)c2ccc(C)c(C(F)(F)F)c2)cc1C#Cc1nn(C2CCC(O)CC2)c2ncnc(N)c12 (stereo not drawn)
remaining signal (cell-free assay; 10 µM): -3%

Cc1ccc(NC(=O)c2ccc(CN3CCN(C)CC3)cc2)cc1Nc1nc(-c2cccnc2)cs1
remaining signal (cell-free assay; 0.5 µM): 93.5%

COc1cc(Nc2cnc(C#N)c(O[C@H](C)CN(C)C)n2)ncc1-c1cnn(C)c1
remaining activity (enzyme activity, inhibitor, radiometric; 10 µM): 94%

Cc1ccc(Nc2nccc(N(C)c3ccc4c(C)n(C)nc4c3)n2)cc1S(N)(=O)=O
inhibition (enzyme activity, inhibitor; 0.3 µM): -9%

CO[C@@H](C)c1c(Nc2ccc([C@H](N(C)C(=O)C3CCS(=O)(=O)CC3)C(F)(F)F)cc2)cnc2cc(Cl)nn12
remaining binding (cell-free assay, competition with immobilised ligand; 1 µM): 84%

COc1cc(/C=C/C(=O)CC(=O)/C=C/c2ccc(O)c(OC)c2)ccc1O
activity vs control (enzyme activity, inhibitor; 1 µM): 71%

CN(C)c1ncnc(-c2ccc3nc(Nc4cc(CN5CCN(C(=O)CC(F)(F)F)CC5)ccn4)[nH]c3c2)c1Cl
remaining binding (cell-free assay, competition with immobilised ligand; 1 µM): 99%

CN1CC(Oc2cnc(C#N)cc2-c2ccn3nc(NC(=O)C4CC4)cc3c2)C1
inhibition (enzyme activity, inhibitor; 1 µM): -2%

O=C(Nc1cccnn1)N1CCC(=Cc2cccc(Oc3ccc(C(F)(F)F)cn3)c2)CC1
remaining binding (cell-free assay, competition with immobilised ligand; 1 µM): 100%

Cc1ccc(C(=O)NCc2ccsc2)cc1C#Cc1cn(C(C)C)c2ncnc(N)c12
activity vs control (enzyme activity, inhibitor; 1 µM): 52%

O=C(NC[C@@H]1[C@H]2CN(C(=O)OCc3cc(C(F)(F)F)cc(C(F)(F)F)c3)C[C@@H]12)c1ccc2[nH]nnc2c1
remaining binding (cell-free assay, competition with immobilised ligand; 1 µM): 100%

Nc1ncnc2occ(-c3ccc(NC(=O)Nc4cc(C(F)(F)F)ccc4F)cc3)c12
remaining signal (cell-free assay, inhibitor; 20 µM): 57%

NS(=O)(=O)c1cc(NC(=O)C2(c3ccccc3Cl)CC2)ccc1Oc1cccc(Cl)c1
remaining binding (cell-free assay, competition with immobilised ligand; 1 µM): 75%

COc1cc2c(N3CCN(C(=O)Nc4ccc(OC(C)C)cc4)CC3)ncnc2cc1OCCCN1CCCCC1
remaining signal (cell-free assay; 0.5 µM): 97.3%

CN(C)C(=O)Cn1cc(-c2nc([C@@](C)(c3ccc(-c4cnc(N)nc4)cc3)C3CC3)no2)cn1
remaining binding (cell-free assay, competition with immobilised ligand; 1 µM): 100%

COc1cc(Cl)c(C(=O)N[C@@H](CN[C@H]2CC[C@@H](N)CC2)Cc2ccc(C#N)cc2)cc1-c1ccc(CN[C@H](C)c2ccc(C)cc2)o1
remaining activity (enzyme activity, inhibitor; 1 µM): 99%

O=C1Nc2ccc(Cl)cc2C1=Cc1cc(Cl)c(O)c(Cl)c1
remaining signal (cell-free assay; 0.5 µM): 94.2%

Cc1nc(N2CC[C@@H](O)C2)ncc1-c1cc(C(F)(F)F)cc2[nH]ncc12
remaining binding (binding, competition with immobilised ligand; 1 µM): 87%
